Measurements from the RNAGym collection of RNA variant scans (doi:10.1126/science.aae0568).
Variants at the floor of the assay were thinned out.

B1: tRNA (parent)
chain: GUUCCGUUGGCGUAAUGGUAACGCGUCUCCCUCCUAAGGAGAAGACUGCGGGUUCGAGUCCCGUACGGAACG

Variants of: B1
Test: yeast fitness relative to wild type (ratio to wild type); higher = fitter; tRNA-Arg(CCU), competitive growth, 37 C, YPD
Procedure, shortened: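 For this measurement, the tRNA-Arg(CCU) gene was varied by chemical synthesis at a 3% per-site mutation rate across 69 sites, and each variant was placed at the native genomic locus in Saccharomyces cerevisiae. The pooled strains went through a 24-hour competition in YPD at 37°C in six parallel replicates, with amplicons from start and end populations read by 100-nucleotide paired-end sequencing. Darwinian fitness relative to wild type followed from the change in each genotype's frequency. Genotypes needed ≥ 100 starting reads, and estimates < 0.5 were set to 0.5.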

Variant	yeast fitness
GUUCCGUUGGCGUAAUCGUAACGCGUCUCCCUCCUAAGGAGUAGACUGCGGGUUCGAGUCCCGUACGGAGCG [G17C A42U A70G]	0.653
GUUCCGUUGGCGUAAUCGUGACGCGUCUCCCUCCUAAGGAGAAGACUGCGAGUUCGAGUCCCGUACGGAACG [G17C A20G G51A]	≤ 0.5
GUUCCGUUGGCGUAAUCGUAACGCGUCUCCCUCCUAAGGUGAAGACUGCGGGUUCGAGUCCCGUAGGGAACG [G17C A40U C66G]	≤ 0.5
GUUCCGUUGGCGUAAUCGUAACGCGUCUCCCUCCUAAGGAGAUGACUGCGGGUUCAAGUCCCGUACGGAUCG [G17C A43U G56A A70U]	≤ 0.5
GUUCCGUUGGCGUAAUCGUUACGCGUCUCCCUGCUAAGGAGAAGACUGCGGGUUCGAGUCCCGUACGGAACG [G17C A20U C33G]	≤ 0.5
GUUCCGUUGGCGUAAUAGUAACGCGUCUCCCUCCGAAGGAGAAGACUGCGGGUUCGAGUCCCGUUCGGAACG [G17A U35G A65U]	≤ 0.5
GUUCCGUUGGCGUAAUCGUAAUGCGUCUGCCUCCUAAGGAGAAGACUGCGCGUUCGAGUCCCGUACGGAACG [G17C C22U C29G G51C]	≤ 0.5
GUUCCGUUGGCGUAAUCGUAACGCGUCUCCCUCCUUAGGAGAACACUGCGGGUUCGAGUCCCGUACGGAACG [G17C A36U G44C]	≤ 0.5
GUUCCGUUGGCGUAAUCGUAACGCGUCUCCCUCCUACGGAGAAGUCUGCGGGUUCGAGUCCCGUACGGAACG [G17C A37C A45U]	0.659
GUUCCGUUGGCGUAAUAGUAACGCGUCUCCCUCCUAAGGAGAAGACUGCGGGUACCAGUCCCGUACGAAACG [G17A U54A G56C G68A]	≤ 0.5
GUUCCGUUGGCGUAAUCGUAAGGCGUCUACCUCCUAAGGAGAAGAUUGCGGGUUCGAGUCCCGUCCGGAACG [G17C C22G C29A C46U A65C]	≤ 0.5
GUUCCGUUGGCGUAAUCGUAAAGGGUCCCCCUACUAAGGAGAAGACUGCGGGUUCGAGUCCCGUACGGAACG [G17C C22A C24G U28C C33A]	≤ 0.5
GUUCCGUUGGCGUAAUCGUAAUGCGUCUCCCCCCUAAGGUGAAGACUGCGGGUUCGAGUCCCGUGCGGAACG [G17C C22U U32C A40U A65G]	≤ 0.5
GUUCCGUUGGCGUAAUCGUAUCGCGUCUCCCUCCUAAGGAGAAGACUGCGGGUUCGUGUCCCGUACGGAACG [G17C A21U A57U]	0.564
GUUCCGUUGGCGUAAUAGUAACGCGUCUCCCUCCAAAGGAGAAGACUGCGGGUGCGAGUCCCGUACGGAACG [G17A U35A U54G]	≤ 0.5
GUUCCGUUGGCGUAAUCGUGACGCGUCUCCCUCCUAAGGAGAAGACUGCGGGUUCGAGUCCCGUACGGAACG [G17C A20G]	0.553
GUUCCGUUGGCGUAAUCGUAGCGCGUUUCCCUGCUAAGGAGUAGACUACGGGUUCGGGUCCCGUACGGAACG [G17C A21G C27U C33G A42U G48A A57G]	≤ 0.5
GUUCCGUUGGCGUAAUCGUUACGCGUCUCCCUCCUAAGGAGUAGACUGCGGGUUCGAGUCCCGUACGGAACG [G17C A20U A42U]	0.604
GUUCCGUUGGCGUAAUCGUAAUGCGUCUCCCCCCUAAGGAGAAGAUUGCGGGUUCGAGUCCCGUACGGAACG [G17C C22U U32C C46U]	≤ 0.5

Variant	yeast fitness
GUUCCGUUGGCGUAAUCGUAACGCGUCUCCCUCCUAAGGAGAAGCCUACGGGUUCGAGACCCGUACGGACCG [G17C A45C G48A U59A A70C]	≤ 0.5
GUUCCGUUGGCGUAAUAGUAACGCGUCUCCCUCCGAAGGAGAAGACUGCGGGUUCGAGUCCCAUACGCAACG [G17A U35G G63A G68C]	≤ 0.5
GUUCCGUUGGCGUAAUAGUAACGCGUCUCCCUCCUAAGGAGAAGACUGCGGGUUCGAGUCCCGCAUGGAACG [G17A U64C C66U]	0.69
GUUCCGUUGGCGUAAUCGUAACGCGUCUCCCUCCUAAGGAGAAGACUGCGGGUUCGAGUCCCGUUCGGAACG [G17C A65U]	0.649
GUUCCGUUGGCGUAAUCGUAACGCGUCUCCCUCCUAAGGAGAAGACUGCGGGUUCGAGUCCCGUCCGGAACG [G17C A65C]	0.67
GUUCCGUUGGCGUAAUCGUAACGCGUCUCCCUCCUAAGGAGAAGACUGCGGGUUCGUGUCCCGUACGGAACG [G17C A57U]	0.52
GUUCCGUUGGCGUAAUAGUAACGCGUCUCCCUCCUAAGGAGAAGACUGCGGGUCCGAGUCCCGUACGGAGCG [G17A U54C A70G]	≤ 0.5
GUUCCGUUGGCGUAAUCGUAACGCGUCUCCCUCCUAAGGAGUAGACUGCGGGUUCGAGUCCCGUACGGAACG [G17C A42U]	0.703
GUUCCGUUGGCGUAAUCGUAACGCGUCUCCCUCCUAAGGAGGAGACUGCGGGUUCGAGUCCCGUACGGAACG [G17C A42G]	0.528
GUUCCGUUGGCGUAAUCGUAACGCGUCUCCCUCCUAAGGAGACGACUGCGGGUUCGAGUCCCGUACGGAACG [G17C A43C]	0.734
GUUCCGUUGGCGUAAUAGUAACGCGUCUCCCUCCUAAGGAGAAGACUGCGGGUACCAGUCCCGUACGGAACG [G17A U54A G56C]	0.597
GUUCCGUUGGCGUAAUAGUAACGCGUCUCCCUCCGAAGGAGAAGACUCCGGGUUCGAGUCCCGUACCGAACG [G17A U35G G48C G67C]	0.558
GUUCCGUUGGCGUAAUCGUAACGCGUCUCCCUCCUAAGGAGAAGGCUGCGGGUUCGAGUCCCGUACGGAACG [G17C A45G]	0.546
GUUCCGUUGGCGUAAUCGUAUCGCGUCUCCCUCCUAAGGAGAAGACUGCGGGUUCGAGUCCCGUACGGAACG [G17C A21U]	0.559
GUUCCGUUGGCGUAAUCGUGACGCGUCUCGCUCCUAAGGAGAAGACUGCGGGUUCGAGUCCCGUUCGGAACG [G17C A20G C30G A65U]	≤ 0.5
GUUCCGUUGGCGUAAUCGUAACGCGUCUCCCUCCUAAGGAGAUGACUGCGGGUUCGAGUCCUGUACGGAACG [G17C A43U C62U]	0.632
GUUCCGUUGGCGUAAUCGUAAAGCGUCCCCCUCCUAAGGAGAAGACUGCGGGUUCGAGUCCCGUAGCGAACG [G17C C22A U28C C66G G67C]	≤ 0.5
GUUCCGUUGGCGUAAUAGUAACGCGUCUCCCUCCUAAGGAGAAGACUGCGGGGUUGAGUCCCGUACGGAACG [G17A U53G C55U]	≤ 0.5
